The results in this text go back to PubChem BioAssay.

Activity calls are given as the source filed them.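 Rule for the calls, unless noted: active = inhibition of the reporter signal at or above 50%; inactive = inhibition below 50%.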

Assay [1] in a line: inhibitors of TNFa-induced NFkB p65 translocation, primary screen, imaging, HUVEC, MLSMR starter and 10KST1 sets (AID 438;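 active = inhibition above 20% together with a positive visual image hit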;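 note: compound added about 3h40 before a 20 min TNFalpha stimulation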;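 for inhibition: signal is the nuclear over cytoplasmic p65 intensity ratio per well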). Particulars: HUVEC TNFa-induced p65 nuclear translocation; cell count: measured here: nuclei count (cytotoxicity indicator), at 2.08 µM; inhibition: at 2 µM, stronger effect = higher value, 0% TNFa-plus-vehicle, 100% no-TNFa wells.
Assay [2] can be described thus: inhibitors of mutant huntingtin aggregation, primary screen, imaging, exon1htt(103Q)mCFP cells, high-content imaging (AID 483;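 active = visual image review flags a hit and inhibition of aggregation exceeds 20%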;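 note: compound exposure lasted 3 days before fixation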;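 for nuclei count: percent of the per-plate median nuclei count of sample wells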). The following applies: exon1htt(103Q)mCFP cell line, aggregate imaging, at 2 µM; inhibition of aggregation: stronger effect = higher value; nuclei count: measured here: cell count, toxicity.
Assay [3] in a line: inhibitors of E-selectin induction by TNFa, primary screen, imaging, HUVEC, immunofluorescence, MLSMR starter and 10KST1 sets (AID 487;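 active = visually confirmed hit in the image check and inhibition above 20%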;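 for inhibition: signal is fraction of cell area covered by stained E-selectin grains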;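 for nuclei count: 100% = median nuclei count of all wells on the same plate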). Particulars: HUVEC TNFalpha-induced E-selectin immunofluorescence imaging, at 2 µM; inhibition: stronger effect = higher value; nuclei count: measured here: cell number, toxicity.
Assay [4] has as its target Voltage-gated potassium channel subunit beta-2 (Rattus norvegicus) (UniProt P62483). The assay can be described thus: KvBeta enzyme negative modulators, primary screen, biochemical, NADPH fluorescence (AID 622;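 active = fluorescence slope higher than the sample average by over 3 SD, cut at about -0.22 in these data, passing the limit was not always enough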;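 note: slope of raw intensity against log time taken from 70 to 1610 s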). Particulars: recombinant KvBeta, 4-cyanobenzaldehyde reduction, at 10 µM, stronger effect = higher value.
Assay [5] has the same target. The assay can be described thus: KvBeta positive modulators, primary screen, biochemical, NADPH fluorescence (AID 623;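 active = NADPH fluorescence slope more negative than the mean of all samples by about 3 SD, 99.7% confidence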;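 note: fluorescence intensity change per second fitted from 20 to 320 s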). The following applies: Recombinant KvBeta, NADPH fluorescence decrease slope, 10 min; at 10 µM; stronger effect = lower value.
For assay [6], the target named is Muscarinic acetylcholine receptor M4 (Homo sapiens) (UniProt P08173). The assay can be described thus: compounds altering M4/GIRK thallium flux, either direction, primary screen, M4 allosteric agonist project, cell-based, HEK293 M4/GIRK, BTC-AM (AID 625;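 active = fluorescence slope after compound addition differing from the mean of all tested samples at 99.7% confidence, mostly higher but some lower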;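 note: thallium influx through GIRK channels coupled to M4 in HEK293 cells with BTC-AM dye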). Particulars: at 10 µM, actives lie on both sides. The method, boiled down:
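Material: HEK293 cells with M4 receptor and GIRK channels; Times: cells overnight at 37 °C, BTC-AM loading 1 h, reads 2 min total; Technique: kinetic BTC-AM fluorescence sampled at 1 Hz, 10 s pre-addition baseline; Read-out basis: slope over 15–24 s of trace normalized to starting intensity; Controls: carbachol positive, DMSO negative.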

Assay [7] can be described thus: inhibitors of Sendai virus-induced IRF3 signaling, primary screen, TLR/RLR signaling modifier project, cell-based, Sendai virus stimulus, luciferase, 10K MLSCN set (AID 602276;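 active = inhibition at or above 50% at 10 µM; inactive = inhibition below 50%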;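 note: firefly luciferase from ISG56 promoter only with Renilla not read in this screen; 0% = Sendai virus plus DMSO and 100% = medium plus DMSO without virus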). Particulars: HEK293 RL24 IRF3 luciferase reporter, at 10 µM, stronger effect = higher value. (In a reporter assay the amount or activity of a reporter protein is the signal.)
Assay [8] in a line: inhibitors of poly I:C-induced TLR3 signaling, primary screen, cell-based, poly I:C stimulus, luciferase, 10K MLSCN set (AID 602277). Particulars: HEK293-TLR3 RL24 IRF3 luciferase reporter, at 10 µM, stronger effect = higher value.

Chain of Muscarinic acetylcholine receptor M4 (Homo sapiens) (P08173 whole entry, looked up): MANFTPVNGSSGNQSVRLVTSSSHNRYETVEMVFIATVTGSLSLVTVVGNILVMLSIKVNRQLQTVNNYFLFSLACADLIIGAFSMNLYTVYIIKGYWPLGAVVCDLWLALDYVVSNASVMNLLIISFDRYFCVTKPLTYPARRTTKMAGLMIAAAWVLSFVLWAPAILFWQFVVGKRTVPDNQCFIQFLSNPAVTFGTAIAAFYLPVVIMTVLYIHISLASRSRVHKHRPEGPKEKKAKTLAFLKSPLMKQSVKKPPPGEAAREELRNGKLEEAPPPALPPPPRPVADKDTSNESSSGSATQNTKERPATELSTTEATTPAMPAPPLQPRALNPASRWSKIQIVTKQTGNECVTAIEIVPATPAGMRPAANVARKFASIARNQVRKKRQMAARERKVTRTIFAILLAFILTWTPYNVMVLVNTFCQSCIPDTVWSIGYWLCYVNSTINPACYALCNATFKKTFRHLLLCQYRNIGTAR
Chain of Voltage-gated potassium channel subunit beta-2 (Rattus norvegicus) (P62483 whole entry, looked up): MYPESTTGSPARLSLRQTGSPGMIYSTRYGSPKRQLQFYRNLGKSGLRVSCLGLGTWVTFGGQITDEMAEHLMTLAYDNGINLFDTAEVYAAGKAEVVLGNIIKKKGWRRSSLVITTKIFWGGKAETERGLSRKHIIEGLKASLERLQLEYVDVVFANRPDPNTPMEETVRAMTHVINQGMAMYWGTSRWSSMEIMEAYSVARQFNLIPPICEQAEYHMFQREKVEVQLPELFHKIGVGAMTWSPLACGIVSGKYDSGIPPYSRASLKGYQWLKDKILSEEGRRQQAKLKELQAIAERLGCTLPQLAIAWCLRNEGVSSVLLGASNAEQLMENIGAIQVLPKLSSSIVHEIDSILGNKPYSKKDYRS

By inhibition is commonly meant the drop in the measured response relative to a control, in per cent. As for `O=C(CCCN1C(=O)c2ccccc2C1=O)Oc1ccc(F)cc1`, in assay [1], the cell count worked out at 735. Also, the inhibition is -11.6% (inactive) in assay [1], 17.3% (inactive) in assay [3], 12.5% (inactive) in assay [7] and 18.6% (inactive) in assay [8]. Besides, the inhibition of aggregation in assay [2] was -0.5% (inactive). The nuclei count in assay [2] was 106%; in assay [3], 96.8%. Moreover, the fluorescence slope in assay [4] was -0.512 (inactive); in assay [6] it was 0.00485 (inactive). In assay [5], the NADPH fluorescence slope was 1.4e-05 (inactive).

With `CCCN(S(=O)(=O)c1ccc(OCC)cc1)S(=O)(=O)c1cccs1`, in assay [1], the cell count is 457. For the same compound, the inhibition is 7.4% (inactive) in assay [1], -52.8% (inactive) in assay [3], -4.95% (inactive) in assay [7] and 2.38% (inactive) in assay [8]. Further, in assay [2], the inhibition of aggregation is -7.2% (inactive). Besides, the nuclei count is 109% in assay [2] and 101% in assay [3]. Besides, the fluorescence slope in assay [4] is -0.481 (inactive); in assay [6] it was 0.00646 (inactive). Besides, the NADPH fluorescence slope in assay [5] is 0.0001 (inactive).

Consider `CCSC1=NCN(CCCC(=O)O)CN1`, for which the cell count in assay [1] is 645. Also, the inhibition in assay [1] was 10.1% (inactive); in assay [3], -81.7% (inactive); in assay [7], 12.3% (inactive); in assay [8] it was 10.3% (inactive). The inhibition of aggregation in assay [2] is 5.8% (inactive). For the same compound, the nuclei count in assay [2] came to 106%; in assay [3], 125%. For the same compound, the fluorescence slope in assay [4] is -0.558 (inactive); in assay [6], 0.00489 (inactive). For the same compound, the NADPH fluorescence slope in assay [5] was -4e-05 (inactive).

With `CC(=O)NCCn1ccc2ccccc21`, the cell count in assay [1] amounted to 272. Further, the inhibition in assay [1] is 14.1% (inactive); in assay [3], -55.1% (inactive); in assay [7] it was 16.6% (inactive); in assay [8] it was 20.7% (inactive). Further, in assay [2], the inhibition of aggregation is 17.6% (inactive). In addition, the figures for the nuclei count in assay [2] and in assay [3] were 93% and 99.6%, respectively. In addition, the fluorescence slope in assay [4] is -0.518 (inactive); in assay [6] it was 0.00841 (inactive). Further, the NADPH fluorescence slope in assay [5] is 0.000103 (inactive).

As to `CCOc1nc(-c2ccccc2)ccc1-c1noc(-c2cccnc2)n1`, the cell count in assay [1] was 233. For the same compound, the inhibition in assay [1] was 8.4% (inactive); in assay [3], 29.6% (inactive); in assay [7] it was -14.5% (inactive); in assay [8], -16% (inactive). Besides, the inhibition of aggregation in assay [2] was -0.3% (inactive). Besides, the nuclei count in assay [2] was found to be 99.4%; in assay [3] it was 91.1%. Also, the figures for the fluorescence slope in assay [4] and in assay [6] were -0.427 (inactive) and 0.00434 (inactive), respectively. In assay [5], the NADPH fluorescence slope is -0.000244 (inactive).

On to `COc1cccc(CN(C(=O)c2cc3ccccc3oc2=O)C2CC2)c1`, for which, in assay [1], the cell count came to 459. Moreover, the inhibition in assay [1] is -6.2% (inactive); in assay [3], -52.3% (inactive); in assay [7], -43.3% (inactive); in assay [8], -136% (inactive). The inhibition of aggregation in assay [2] was -16% (inactive). Also, the figures for the nuclei count in assay [2] and in assay [3] were 108% and 137%, respectively. Also, the results for the fluorescence slope in assay [4] and in assay [6] were -0.51 (inactive) and 0.00464 (inactive), respectively. In assay [5], the NADPH fluorescence slope was -2.3e-05 (inactive).

Consider `COc1ccccc1-n1c(SCC(N)=O)nnc1-c1ccccc1`, for which, in assay [1], the cell count is 737. Moreover, the inhibition was 19.3% (inactive) in assay [1], -0.4% (inactive) in assay [3], 13.3% (inactive) in assay [7] and 23.1% (inactive) in assay [8]. Also, the inhibition of aggregation in assay [2] is -24.2% (inactive). The values for the nuclei count in assay [2] and in assay [3] were 106% and 80.6%, respectively. In addition, the fluorescence slope in assay [4] is -0.484 (inactive); in assay [6], 0.00627 (inactive). Moreover, in assay [5], the NADPH fluorescence slope is -3.5e-05 (inactive).

Regarding `COC(=O)c1c(C)oc2ccc(NS(=O)(=O)c3cccs3)cc12`, the cell count in assay [1] was 435. Besides, the inhibition was 3.4% (inactive) in assay [1], -85.7% (inactive) in assay [3], 20.8% (inactive) in assay [7] and 10.9% (inactive) in assay [8]. The inhibition of aggregation in assay [2] was 1.4% (inactive). For the same compound, the nuclei count in assay [2] was found to be 99.1%; in assay [3], 114%. Also, the fluorescence slope in assay [4] is -0.534 (inactive); in assay [6] it was 0.0032 (inactive). Besides, in assay [5], the NADPH fluorescence slope is -8.8e-05 (inactive).

Consider `Cc1nc(NC(=O)C2CC3CCCC(C2)C3=O)sc1C` (centres undefined), for which the cell count in assay [1] came to 411. In addition, the inhibition in assay [1] is 4.4% (inactive); in assay [3], -36.5% (inactive); in assay [7] it was -54.4% (inactive); in assay [8], -87.2% (inactive). Moreover, in assay [2], the inhibition of aggregation was -32.5% (inactive). The nuclei count in assay [2] was determined as 110%; in assay [3], 106%. Besides, the fluorescence slope is -0.581 (inactive) in assay [4] and 0.00306 (inactive) in assay [6]. Also, the NADPH fluorescence slope in assay [5] was -4.4e-05 (inactive).

In the case of `Cc1c(Cc2ccccc2)sc(N)c1C(N)=O`, the cell count in assay [1] amounted to 335. Moreover, the inhibition was -13% (inactive) in assay [1], -32.2% (inactive) in assay [3], 9.38% (inactive) in assay [7] and 10.8% (inactive) in assay [8]. The inhibition of aggregation in assay [2] is -0.8% (inactive). Moreover, the nuclei count is 115% in assay [2] and 113% in assay [3]. For the same compound, the fluorescence slope in assay [4] was -0.574 (inactive); in assay [6], 0.00569 (inactive). The NADPH fluorescence slope in assay [5] is -2.6e-06 (inactive).

For `CCOCCCNC(=O)c1c[nH]c2ccc(S(=O)(=O)Nc3cccc(OC)c3)cc2c1=O`, the cell count in assay [1] turned out to be 337. Further, the inhibition in assay [1] is -3.1% (inactive); in assay [3] it was -85.4% (inactive); in assay [7], 0.375% (inactive); in assay [8], 0.559% (inactive). In assay [2], the inhibition of aggregation was -12.3% (inactive). The results for the nuclei count in assay [2] and in assay [3] were 99.2% and 105%, respectively. The fluorescence slope in assay [4] was -0.599 (inactive); in assay [6] it was 0.00605 (inactive). For the same compound, in assay [5], the NADPH fluorescence slope is -3.6e-05 (inactive).

Turning to `CCOC(=O)c1c(C)c(C(=O)NCC2CCCO2)c(C)n1C` (centres undefined), in assay [1], the cell count came to 267. Also, the inhibition is -2% (inactive) in assay [1], -8% (inactive) in assay [3], 14.1% (inactive) in assay [7] and 20.9% (inactive) in assay [8]. For the same compound, in assay [2], the inhibition of aggregation was -10.1% (inactive). The figures for the nuclei count in assay [2] and in assay [3] were 94.7% and 74.6%, respectively. The fluorescence slope in assay [4] is -0.461 (inactive); in assay [6], 0.00685 (inactive). Moreover, the NADPH fluorescence slope in assay [5] is -6e-06 (inactive).

With `Cc1cc(NC(=O)C23CCC(C)(c4nc5cc(Cl)c(Cl)cc5nc42)C3(C)C)no1` (centres undefined), the cell count in assay [1] came to 409. For the same compound, the inhibition was 4.3% (inactive) in assay [1], -116% (inactive) in assay [3], 12.2% (inactive) in assay [7] and 15.9% (inactive) in assay [8]. The inhibition of aggregation in assay [2] was 7.4% (inactive). The nuclei count in assay [2] stood at 104%; in assay [3] it was 92.1%. Further, the fluorescence slope in assay [4] is -0.577 (inactive); in assay [6] it was 0.00686 (inactive). In addition, the NADPH fluorescence slope in assay [5] is -4.4e-05 (inactive).

As to `Nc1nnc(-c2ccccc2)c(-c2ccccc2)n1`, in assay [1], the cell count amounted to 676. The inhibition in assay [1] is -2.1% (inactive); in assay [3], -71.1% (inactive); in assay [7], 0.988% (inactive); in assay [8], 14.6% (inactive). The inhibition of aggregation in assay [2] was 26.8% (inactive). The figures for the nuclei count in assay [2] and in assay [3] were 83.9% and 111%, respectively. The fluorescence slope is -0.522 (inactive) in assay [4] and 0.00428 (inactive) in assay [6]. The NADPH fluorescence slope in assay [5] was -3.6e-05 (inactive).
